Source: ChEMBL document CHEMBL1123352, “Anticonvulsant activity of 2- and 3-aminobenzanilides” (J Med Chem, 1986)
Values joined by “and” are separate entries in the source; they are usually repeats but may differ in a detail not shown here. Identical values can stand only once. Active and inactive are the calls of the source. The calls are words filed in the database; no cut-off is given here.

What was measured:
Mus musculus [1] = assay: Anticonvulsant activity against subcutaneous pentylenetetrazole induced convulsions in mice after intraperitoneal administration after 4 hr at 600 mg/kg; NA=No activity; assay type: functional, organism-based; design: dose 600 mg/kg
Summary of the method: (§1)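 Male Carworth Farms No. 1 mice were dosed ip with compound in 30% PEG 400, at 30–600 mg/kg, and read at 30 min and 4 h. Pentylenetetrazole was given at 85 mg/kg as a 0.5% solution sc in the posterior midline. Protection meant no single episode of clonic spasms lasting at least 5 s over a 30-min observation.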

Mus musculus [2] = assay: Anticonvulsant activity against maximal electroshock (MES) induced seizures in mice 30 minutes after ip administration of 300 mg/kg; A=Active; assay type: functional, organism-based; design: dose 300 mg/kg
Summary of the method: (§2)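 Male Carworth Farms No. 1 mice were dosed ip with compound in 30% polyethylene glycol 400, at 30, 100 and 300 mg/kg and sometimes 600 mg/kg, and tested 30 min and 4 h later. A drop of 0.9% saline went in the eye, then 60-cycle AC at 50 mA was given for 0.2 s via corneal electrodes. Protection meant abolition of hind limb tonic extension.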

Mus musculus [3] = assay: Anticonvulsant activity against sc pentylenetetrazole induced convulsions in mice 30 minutes after ip administration of 600 mg/kg; A=Active; assay type: functional, organism-based; design: dose 600 mg/kg; summary of the method: as §1
Mus musculus [4] = assay: Anticonvulsant activity against maximal electroshock (MES) induced seizures in mice 4 hours after ip administration of 600 mg/kg; A=Active; assay type: functional, organism-based; design: dose 600 mg/kg; summary of the method: as §2
Mus musculus [5] = assay: Compound was tested for toxicity by rotarod assay method in mice 30 min after ip administration of 300 mg/kg; Active; assay type: organism-based; design: dose 300 mg/kg, route intraperitoneal; conditions: in vivo, 0.5 h
Mus musculus [6] = assay: Compound was tested for toxicity by rotarod assay method in mice 4 hours after ip administration of 600 mg/kg; NA=No activity; assay type: organism-based; design: dose 600 mg/kg, route intraperitoneal; conditions: in vivo
Mus musculus [7] = assay: Compound was tested for toxicity by rotarod assay method in mice 30 min after ip administration of 300 mg/kg; A=Active; assay type: organism-based; design: dose 300 mg/kg, route intraperitoneal; conditions: in vivo, 0.5 h
Mus musculus [8] = assay: Anticonvulsant activity against maximal electroshock (MES) induced seizures in mice 4 hours after ip administration of 300 mg/kg; A=Active; assay type: functional, organism-based; design: dose 300 mg/kg; summary of the method: as §2
Mus musculus [9] = assay: Compound was tested for toxicity by rotarod assay method in mice 4 hours after ip administration of 600 mg/kg; A=Active; assay type: organism-based; design: dose 600 mg/kg, route intraperitoneal; conditions: in vivo
Mus musculus [10] = assay: Anticonvulsant activity against maximal electroshock (MES) induced seizures in mice 30 minutes after ip administration of 100 mg/kg; A=Active; assay type: functional, organism-based; design: dose 100 mg/kg; summary of the method: as §2
Mus musculus [11] = assay: Anticonvulsant activity against sc pentylenetetrazole induced convulsions in mice 4 hr after ip administration of 600 mg/kg; A=Active; assay type: functional, organism-based; design: dose 600 mg/kg; summary of the method: as §1
Mus musculus [12] = assay: Anticonvulsant activity against sc pentylenetetrazole-induced convulsions in mice 30 minutes after ip administration of 300 mg/kg; A=Active; assay type: functional, organism-based; design: dose 300 mg/kg; summary of the method: as §1
Mus musculus [13] = assay: Compound for anticonvulsant activity against maximal electroshock (MES)-induced seizures in mice after administration; assay type: functional; summary of the method: as §2
Mus musculus [14] = assay: Compound was tested for toxicity by rotarod assay method in mice after intraperitoneal administration after 4 hours at 600 mg/kg; no activity; assay type: organism-based; design: dose 600 mg/kg, route intraperitoneal; conditions: in vivo, ip
Mus musculus [15] = assay: Anticonvulsant activity against maximal electroshock (MES) induced seizures in mice 30 minutes after ip administration of 600 mg/kg; A=Active; assay type: functional, organism-based; design: dose 600 mg/kg; summary of the method: as §2
Mus musculus [16] = assay: Compound was tested for toxicity by rotarod assay method in mice 30 min after ip administration of 600 mg/kg; no activity; assay type: organism-based; design: dose 600 mg/kg, route intraperitoneal; conditions: in vivo, 0.5 h
Mus musculus [17] = assay: Anticonvulsant activity against subcutaneous pentylenetetrazole induced convulsions in mice 4 hr after ip administration of 600 mg/kg.; assay type: functional, organism-based; design: dose 600 mg/kg; summary of the method: as §1
Mus musculus [18] = assay: Anticonvulsant activity against maximal electroshock (MES)-induced seizures in mice 4 hours after ip administration of 300 mg/kg; A=Active; assay type: functional, organism-based; design: dose 300 mg/kg; summary of the method: as §2
Mus musculus [19] = assay: Anticonvulsant activity against subcutaneous pentylenetetrazole induced convulsions in mice 30 min after ip administration of 600 mg/kg.; assay type: functional, organism-based; design: dose 600 mg/kg; summary of the method: as §1
Mus musculus [20] = assay: Anticonvulsant activity against subcutaneous pentylenetetrazole induced convulsions in mice 4 hours after ip administration of 600 mg/kg; No=No activity; assay type: functional, organism-based; design: dose 600 mg/kg; summary of the method: as §1
Mus musculus [21] = assay: Anticonvulsant activity against maximal electroshock (MES) induced seizures in mice 30 minutes after ip administration of 600 mg/kg; NA=No activity; assay type: functional, organism-based; design: dose 600 mg/kg; summary of the method: as §2
Mus musculus [22] = assay: Compound was tested for toxicity by rotarod assay method in mice 4 hours after ip administration at 600 mg/kg; no activity; assay type: organism-based; design: dose 600 mg/kg, route intraperitoneal; conditions: in vivo
Mus musculus [23] = assay: Compound was tested for toxicity by rotarod assay method in mice 30 min after ip administration at 600 mg/kg; no activity; assay type: organism-based; design: dose 600 mg/kg, route intraperitoneal; conditions: in vivo, 0.5 h
Mus musculus [24] = assay: Anticonvulsant activity against maximal electroshock (MES) induced seizures in mice 4 hours after ip administration of 600 mg/kg.; assay type: functional, organism-based; design: dose 600 mg/kg; summary of the method: as §2
Mus musculus [25] = assay: Compound was tested for toxicity by rotarod assay method in mice 30 min after ip administration of 600 mg/kg; A=Active; assay type: organism-based; design: dose 600 mg/kg, route intraperitoneal; conditions: in vivo, 0.5 h
Mus musculus [26] = assay: Anticonvulsant activity against sc pentylenetetrazole-induced convulsions in mice 30 minutes after ip administration of 300 mg/kg; Active; assay type: functional, organism-based; design: dose 300 mg/kg; summary of the method: as §1
Mus musculus [27] = assay: Anticonvulsant activity against subcutaneous pentylenetetrazole induced convulsions in mice 4 hours after ip administration of 600 mg/kg; NA=No activity; assay type: functional, organism-based; design: dose 600 mg/kg; summary of the method: as §1
Mus musculus [28] = assay: Anticonvulsant activity against maximal electroshock (MES) induced seizures in mice […] after ip administration of 600 mg/kg; NA=No activity; assay type: functional, organism-based; design: dose 600 mg/kg; summary of the method: as §2
[29] = Protective index measured as the ratio between TD50 and ED50; assay type: ADME
Mus musculus [30] = assay: Compound for toxicity by rotarod assay method in mice after administration; assay type: organism-based; conditions: in vivo
Summary of the method: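 Neurologic deficit was tested in male Carworth Farms No. 1 mice 30 min and 4 h after ip dosing in 30% PEG 400, at 30–600 mg/kg. Each mouse was placed on a 1-in.-diameter knurled plastic rod turning at 6 rpm. Toxicity meant failing to stay on the rod for 1 min.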

SMILES	Anticonvulsant activity (Mus musculus [2])	Anticonvulsant activity (Mus musculus [4])	Toxicity (Mus musculus [6])	Anticonvulsant activity (Mus musculus [17])	Anticonvulsant activity (Mus musculus [19])	Anticonvulsant activity (Mus musculus [24])	Toxicity (Mus musculus [25])	further results
Cc1ccccc1NC(=O)c1ccccc1N	Active	Active	Not Active	–	–	–	–	Anticonvulsant activity (Mus musculus [1]): inactive; Anticonvulsant activity (Mus musculus [3]): Active; Toxicity (Mus musculus [5]): Active
Nc1cccc(C(=O)Nc2ccccc2)c1	–	–	–	–	–	–	–	Toxicity (Mus musculus [7]): Active; Anticonvulsant activity (Mus musculus [8]): Active; Toxicity (Mus musculus [9]): Active; Anticonvulsant activity (Mus musculus [10]): Active; Anticonvulsant activity (Mus musculus [11]): Active; Anticonvulsant activity (Mus musculus [12]): Active
Cc1cccc(C)c1NC(=O)c1ccc(N)cc1 [AMELTOLIDE]	–	–	–	–	–	–	–	ED50 (Mus musculus [13]): 2.6 mg/kg
Cc1cccc(C(C)C)c1NC(=O)c1cccc(N)c1	–	–	–	inactive	inactive	–	–	Toxicity (Mus musculus [14]): Not Active; Anticonvulsant activity (Mus musculus [15]): Active; Toxicity (Mus musculus [16]): Not Active; Anticonvulsant activity (Mus musculus [18]): Active
CCc1cccc(C(C)C)c1NC(=O)c1ccccc1N	–	–	–	–	inactive	inactive	–	Anticonvulsant activity (Mus musculus [20]): inactive; Anticonvulsant activity (Mus musculus [21]): inactive; Toxicity (Mus musculus [22]): Not Active; Toxicity (Mus musculus [23]): Not Active
Cc1ccc(NC(=O)c2ccccc2N)c(C)c1	–	Active	Not Active	inactive	–	–	Active	Anticonvulsant activity (Mus musculus [15]): Active; Anticonvulsant activity (Mus musculus [3]): Active
Cc1cccc(C)c1NC(=O)c1ccccc1N	Active	Active	Not Active	inactive	–	–	–	Anticonvulsant activity (Mus musculus [26]): Active; Toxicity (Mus musculus [5]): Active
CCc1cccc(C(C)C)c1NC(=O)c1cccc(N)c1	Active	Active	–	inactive	inactive	–	–	Toxicity (Mus musculus [14]): Not Active; Toxicity (Mus musculus [16]): Not Active
Nc1ccccc1C(=O)Nc1ccccc1	Active	–	Not Active	–	inactive	inactive	Active	Anticonvulsant activity (Mus musculus [27]): inactive
Cc1cccc(NC(=O)c2ccccc2N)c1C	–	–	Not Active	inactive	–	inactive	Active	Anticonvulsant activity (Mus musculus [3]): Active; Anticonvulsant activity (Mus musculus [28]): inactive
CC(NC(=O)c1ccc(N)cc1)c1ccccc1 (stereo not drawn)	–	–	–	–	–	–	–	PI [29]: 9.5 and 4.1; TD50 (Mus musculus [30]): 170.78 mg/kg
Cc1cc(C)cc(NC(=O)c2cccc(N)c2)c1	Active	–	–	inactive	–	–	Active	Anticonvulsant activity (Mus musculus [8]): Active; Anticonvulsant activity (Mus musculus [12]): Active
Cc1cccc(C(C)C)c1NC(=O)c1ccccc1N	–	–	Not Active	inactive	inactive	inactive	–	Anticonvulsant activity (Mus musculus [15]): Active; Toxicity (Mus musculus [16]): Not Active
